From ChEMBL document CHEMBL1138987, “Development of cyclic gamma-MSH analogues with selective hMC3R agonist and hMC3R/hMC5R antagonist activities” (J Med Chem, 2006) come the findings set out here.

The target in assay [1] is T1, Melanocyte-stimulating hormone receptor (Homo sapiens, UniProt Q01726). Nature of the assay: Inhibitory activity against hMC1R transfected in HEK293 cells. It counts as cell-based. Summed up:
(§1)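 Competition binding on whole HEK293 cells stably expressing the human receptor, seeded 48 h prior. Binding buffer was MEM, 25 mM HEPES pH 7.4, 0.2% BSA, 1,10-phenanthroline, leupeptin and bacitracin. Cells washed and lysed, then gamma counted. IC50 from nonlinear least-squares fit; mean of two experiments in triplicate.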
Target sequence in this assay (Q01726 whole entry): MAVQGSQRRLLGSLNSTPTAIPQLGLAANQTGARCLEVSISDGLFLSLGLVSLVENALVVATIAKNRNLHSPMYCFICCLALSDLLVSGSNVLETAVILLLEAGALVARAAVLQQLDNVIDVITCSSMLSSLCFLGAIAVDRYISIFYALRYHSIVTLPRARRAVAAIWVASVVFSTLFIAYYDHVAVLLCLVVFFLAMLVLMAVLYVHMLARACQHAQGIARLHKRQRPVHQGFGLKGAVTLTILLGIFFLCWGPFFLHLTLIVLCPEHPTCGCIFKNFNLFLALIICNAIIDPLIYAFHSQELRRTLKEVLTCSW

Assay [2] deals with T2, Melanocortin receptor 3 (Homo sapiens, UniProt P41968). Nature of the assay: Inhibitory activity against hMC3R transfected in HEK293 cells. It counts as cell-based. Summed up: as §1
T2 sequence (P41968 whole entry): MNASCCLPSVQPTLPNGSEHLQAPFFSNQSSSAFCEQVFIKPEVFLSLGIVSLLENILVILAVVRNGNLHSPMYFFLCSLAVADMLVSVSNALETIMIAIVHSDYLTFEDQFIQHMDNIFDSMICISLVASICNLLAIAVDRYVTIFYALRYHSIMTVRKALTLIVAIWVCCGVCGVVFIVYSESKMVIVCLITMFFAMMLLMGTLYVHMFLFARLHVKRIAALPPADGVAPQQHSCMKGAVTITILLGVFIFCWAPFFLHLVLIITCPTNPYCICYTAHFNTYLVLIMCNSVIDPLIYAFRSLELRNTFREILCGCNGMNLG
Assay [3] has as its target T2, Melanocortin receptor 3. Nature of the assay: Activity against hMC3R transfected in HEK293 cells by intracellular cAMP accumulation. It counts as functional, cell-based. Summed up:
(§2)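 HEK293 cells stably transfected with human receptor, grown to confluence in MEM with 10% FBS, seeded 48 h before assay. Cells preincubated 1 min at 37 °C in EBSS with IBMX (0.5 mM stock). Peptide added (10^-10 to 10^-5 M), 3 min at 37 °C. Stopped with ice-cold Tris/EDTA, boiled, cAMP measured by competitive binding kit. EC50 from nonlinear least-squares fit; mean of two experiments in triplicate.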

The target in assay [4] is T3, Melanocortin receptor 4 (Homo sapiens, UniProt P32245). Nature of the assay: Activity against hMC4R transfected in HEK293 cells by intracellular cAMP accumulation. The class given is functional, cell-based. The procedure, abridged:
as §2

Assay [5] deals with T4, Melanocortin receptor 5 (Homo sapiens, UniProt P33032). Nature of the assay: Inhibitory activity against hMC5R transfected in HEK293 cells. The class given is cell-based. The procedure, abridged: as §1
T4 sequence (P33032 whole entry): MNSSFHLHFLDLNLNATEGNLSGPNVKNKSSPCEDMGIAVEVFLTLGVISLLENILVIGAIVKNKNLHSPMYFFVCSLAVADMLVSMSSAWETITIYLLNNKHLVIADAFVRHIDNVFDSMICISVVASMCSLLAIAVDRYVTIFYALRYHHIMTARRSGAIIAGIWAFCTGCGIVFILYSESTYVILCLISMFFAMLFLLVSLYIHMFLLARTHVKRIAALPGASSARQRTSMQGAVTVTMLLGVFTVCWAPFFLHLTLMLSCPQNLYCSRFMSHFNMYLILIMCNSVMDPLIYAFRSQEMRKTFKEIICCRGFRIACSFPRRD
Assay [6] has as its target T3, Melanocortin receptor 4. Put plainly: Inhibitory activity against hMC4R transfected in HEK293 cells. The class given is cell-based. Summed up:
as §1

The target of assay [7] is T1, Melanocyte-stimulating hormone receptor. Put plainly: Activity against hMC1R transfected in HEK293 cells by intracellular cAMP accumulation. The class given is functional, cell-based. The procedure, abridged:
as §2
On the technique in general: cAMP levels reflect the balance of adenylyl cyclase and phosphodiesterase activity.

The target of assay [8] is T4, Melanocortin receptor 5. Put plainly: Activity against hMC5R transfected in HEK293 cells by intracellular cAMP accumulation. The class given is functional, cell-based. The procedure, abridged: as §2

Each structure is given as a SMILES string.

T3 sequence (P32245 whole entry): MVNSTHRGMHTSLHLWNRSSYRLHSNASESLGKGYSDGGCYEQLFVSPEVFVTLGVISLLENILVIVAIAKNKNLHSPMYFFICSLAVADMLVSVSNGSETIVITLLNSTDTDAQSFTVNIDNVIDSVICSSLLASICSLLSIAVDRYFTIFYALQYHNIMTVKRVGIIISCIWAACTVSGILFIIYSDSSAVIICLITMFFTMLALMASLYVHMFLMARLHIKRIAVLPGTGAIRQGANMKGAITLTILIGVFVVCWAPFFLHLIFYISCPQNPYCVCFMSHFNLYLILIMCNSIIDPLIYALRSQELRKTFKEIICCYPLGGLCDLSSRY

Broadly, the IC50 is the concentration that gives 50% inhibition. High values mean weaker potency, low ones greater potency. As usually defined, the EC50 is the concentration at which the effect is half-maximal. The low end stands for an effect from little substance, the high end for a need for much substance. As for `CCCC[C@@H]1NC(=O)CC[C@@H](C(N)=O)NC(=O)[C@H](Cc2c[nH]c3ccccc23)NC(=O)[C@H](CCCN=C(N)N)NC(=O)[C@@H](Cc2ccccc2)NC(=O)[C@H](CCC(N)=O)NC1=O`, the IC50 in assay [1] is 1000 nM; in assay [2] it was 270 nM; in assay [5], 500 nM; in assay [6], more than 10000 nM. Moreover, the EC50 in assay [3] was 1700 nM; in assay [4], more than 10000 nM; in assay [7] it was 1000 nM; in assay [8] it was 300 nM.
Turning to `CCCC[C@@H]1NC(=O)CC[C@@H](C(N)=O)NC(=O)[C@H](Cc2c[nH]c3ccccc23)NC(=O)[C@H](CCCN=C(N)N)NC(=O)[C@@H](Cc2ccccc2)NC(=O)[C@H](CCCN=C(N)N)NC1=O`, the IC50 in assay [1] turned out to be 1400 nM; in assay [2], 140 nM; in assay [5], 68 nM; in assay [6], 270 nM. In addition, the EC50 in assay [3] was 1.2 nM; in assay [4], 174 nM; in assay [7] it was more than 10000 nM; in assay [8], more than 10000 nM.
For `CCCC[C@@H]1NC(=O)CC[C@@H](C(N)=O)NC(=O)[C@H](Cc2c[nH]c3ccccc23)NC(=O)[C@H](CCCN=C(N)N)NC(=O)[C@@H](Cc2ccccc2)NC(=O)[C@H](C(C)C)NC1=O`, the IC50 in assay [1] was more than 10000 nM; in assay [2] it was 600 nM; in assay [5], 110 nM; in assay [6], 2500 nM. Moreover, the %max in assay [3] came to 108%; in assay [4], 25%; in assay [7], 0%; in assay [8], 75%. In addition, the EC50 in assay [3] is 27 nM; in assay [4], 3000 nM; in assay [7], more than 10000 nM; in assay [8] it was 180 nM.
As for `CCCC[C@@H]1NC(=O)CC[C@@H](C(N)=O)NC(=O)[C@H](Cc2c[nH]c3ccccc23)NC(=O)[C@H](CCCN=C(N)N)NC(=O)[C@@H](Cc2ccccc2)NC(=O)[C@@H]2CCCN2C1=O`, the IC50 in assay [1] was more than 10000 nM; in assay [2], 2700 nM; in assay [5], 400 nM; in assay [6], 2700 nM. In addition, the EC50 is more than 10000 nM in assay [3], 10000 nM in assay [4], more than 10000 nM in assay [7] and 850 nM in assay [8].
On to `CCCC[C@@H]1NC(=O)CC[C@@H](C(N)=O)NC(=O)[C@H](Cc2c[nH]c3ccccc23)NC(=O)[C@H](CCCN=C(N)N)NC(=O)[C@@H](Cc2ccc3ccccc3c2)NC(=O)[C@H](C(C)C)NC1=O`, for which the IC50 in assay [1] was 4000 nM; in assay [2] it was 1.7 nM; in assay [5], 2.2 nM; in assay [6], 180 nM. For the same compound, the %max in assay [3] worked out at 0%; in assay [4] it was 13%; in assay [7], 0%; in assay [8] it was 0%. Moreover, the EC50 is more than 10000 nM in assay [3], 16 nM in assay [4], more than 10000 nM in assay [7] and more than 10000 nM in assay [8]. For the same compound, the Kb in assay [3] (read-out: pA2 (converted)) is 3.98 nM; in assay [8] (read-out: pA2 (converted)), 2 nM.
